pIC50: −log10 of the molar value.
Legend:
[1] = biological target: T1, CK2 (Homo sapiens, UniProt P19784+P68400); assay: Cellular CK2 activity, anti-phospho CK2 substrate immunoblot, HEK293T; type: cell-based; settings: HEK293T cells, 24 hours, various concentrations
[2] = biological target: CK2 (Homo sapiens, UniProt P68400); assay: biochemical
[3] = system: Bmal1-dLuc U2OS cells; assay: Cell-based circadian assay, Bmal1-dLuc reporter; set-up: species or system human
Outline: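 Stable U2OS Bmal1-dLuc cells were seeded at 3000 per well in DMEM/10% FBS. After 2 days, B27/HEPES explant medium with 0.2 or 1 mM luciferin (pH 7.2) was added, plus compound (final 0.7% DMSO). Luminescence was read every 100 min for 5 days, first day excluded. Period came from curve fitting; intensity was averaged over the run; n = 4. LogEC50 was from sigmoidal fits of threefold 12-point series.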

[4] = system: Per2-dLuc U2OS cells; assay: Cell-based circadian assay, Per2-dLuc reporter; set-up: species or system human
[5] = system: cells differentiated from Per2::LucSV knock-in ES cells; assay: Circadian assay in differentiated ES cells; type: cell-based, mouse
Outline: (§1)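 ES cells were kept on feeder fibroblasts; Per2 was disrupted by CRISPR-Cas9 in Bmal1-Luc ES cells. Embryoid bodies formed over 2 days in low-attachment wells, then grew 26 days on gelatin. On day 28, cells got 100 nM dexamethasone for 1 h, then 0.2 mM luciferin with compound. Luminescence was integrated 1 min every 20 min; period came from sine-wave fitting. Replicates: Per2::LucSV n = 4; Per2 knockout versus wild-type n = 3 to 4.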

[6] = system: lung explants from Per2::Luc mice; assay: Circadian rhythms in lung explants; type: cell-based, mouse
Outline: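 Lung pieces from Per2::Luc knock-in mice were cultured in luciferin-containing explant medium with compound (final 0.24% DMSO). Luminescence was recorded every 30 min for 5 days, excluding the first day. Period was derived by curve fitting.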

[7] = biological target: PIM2 (Homo sapiens, UniProt Q9P1W9); assay: In vitro PIM2 kinase assay; type: biochemical
Outline: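 Kinase-Glo assay measuring remaining ATP. Compound was added (final 5% DMSO) and reactions were started with ATP (final 3 μM). PIM2 ran at 30°C for 3 h. The CK2 comparator used CK2 (1.5 ng/μl) with 50 μM substrate peptide in 40 mM tris, 10 mM MgCl2, 0.5 mM DTT, 150 mM NaCl, pH 7.5, at 37°C for 1.5 h.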

[8] = biological target: CLK2 (Homo sapiens, UniProt P49760); assay: In vitro CLK2 kinase assay; type: biochemical
[9] = biological target: CKIδ (Homo sapiens, UniProt P48730); assay: In vitro CKIδ kinase assay; type: biochemical
[10] = biological target: CKIα (Homo sapiens, UniProt P48729); assay: In vitro CKIα kinase assay; type: biochemical
[11] = biological target: CRY1 (Mus musculus, UniProt P97784); assay: CRY1 degradation assay; type: cell-based; settings: CRY1-LUC HEK293 cells, 24 h
[12] = biological target: GSK-3β (Homo sapiens, UniProt P49841); assay: Kinase profiling; type: biochemical; settings: 5 μM
[13] = system: 59 kinases from a variety of classes; assay: Kinase profiling, panel of 60 kinases; type: biochemical; settings: 5 μM
[14] = biological target: T1, CK2; assay: Cellular CK2 activity, anti-phospho CK2 substrate immunoblot, U2OS; type: cell-based; settings: U2OS cells, 24 hours, concentrations similar to those that affected circadian period
[15] = system: PKA (protein kinase A); assay: Anti-phospho PKA substrate immunoblot, HEK293T; type: cell-based, human; settings: HEK293T cells, 24 hours
Outline: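 HEK293T cells exposed to a range of test compound concentrations for 24 hours. Lysates were immunoblotted with anti-phospho CK2 substrate antibody, then the membrane was reprobed with anti-phospho PKA substrate and anti-β-actin antibodies.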

[16] = system: PER2; assay: Phosphoproteomics of Flag-tagged PER2 in HEK293T cells; type: cell-based, mouse; settings: full-length PER2, 8 μM, 24 h (table S1)
Outline: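 HEK293T cells were reverse-transfected (Lipofectamine 2000) with C-terminal 3XFlag-tagged mouse PER2 plus CK2α. After 24 h, they received 0 or 8 μM compound for 24 h. Lysis was in 1% NP-40 buffer (pH 8.0) with phosphatase inhibitors, followed by anti-Flag immunoprecipitation and LC-MS/MS after four-protease digestion. Phosphorylation was expressed as phosphopeptide/total peptide spectra, and the effect as the treated/control ratio.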

[17] = system: BMAL1 S90; assay: BMAL1 S90 phosphorylation immunoblot in NIH-3T3 cells; type: cell-based, mouse; settings: 10 μM, different times
Outline: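 NIH-3T3 cells were exposed to 10 μM test compound for varying times. Lysates were immunoprecipitated with anti-BMAL1 antibody, then immunoblotted with anti-P-BMAL1-S90 and anti-BMAL1 antibodies. Protein was quantified by Bradford.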

[18] = system: Per2 knockout cells differentiated from ES cells; assay: Circadian assay in Per2 knockout cells differentiated from Bmal1-Luc ES cells; type: cell-based, mouse
Outline: as §1

[19] = system: Caki-2; assay: Proliferation assay of RCC line Caki-2; type: cell-based, human; settings: Caki-2, 2 days
Outline: (§2)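 Lines were kept in RPMI-1640/10% FBS and plated 1 day before treatment. Seeding per well: Caki-2 and A704 at 2.0 × 10^4; 786-O, A498, 769-P and ACHN at 1.0 × 10^4; RCC4+vec at 0.7 × 10^4; RCC4+VHL at 0.8 × 10^4. Two days after dosing, cells were stained with Hoechst 33342 (2 μg/ml, 1 h) and counted by imaging.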

[20] = system: A498; assay: Proliferation assay of RCC line A498; type: cell-based, human; settings: A498, 2 days
Outline: as §2

[21] = system: 769-P; assay: Proliferation assay of RCC line 769-P; type: cell-based, human; settings: 2 days
Outline: as §2

[22] = system: 786-O; assay: Proliferation assay of RCC line 786-O; type: cell-based, human; settings: 2 days
Outline: as §2

[23] = system: RCC4+vec; assay: Proliferation assay of RCC line RCC4+vec; type: cell-based, human; settings: 2 days
Outline: as §2

[24] = system: RCC4+VHL; assay: Proliferation assay of RCC line RCC4+VHL; type: cell-based, human; settings: 2 days
Outline: as §2

[25] = system: A704; assay: Proliferation assay of RCC line A704; type: cell-based, human; settings: A704, 2 days
Outline: as §2

[26] = system: ACHN; assay: Proliferation assay of RCC line ACHN; type: cell-based, human; settings: 2 days
Outline: as §2

[27] = system: MLL-AF9 leukemia cells; assay: Proliferation assay of MLL-AF9 leukemia cells; type: cell-based; settings: mouse MLL-AF9 leukemia cells, 2 days
Outline: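 GFP-positive MLL-AF9 leukemia cells were taken from leukemic mouse bone marrow and kept in IMDM/10% FBS with SCF 20 ng/ml and mIL-3, mIL-6 and GM-CSF at 10 ng/ml each. Cells were plated at 2.0 × 10^4 per well with compound, incubated at 37°C for 2 days, then counted by flow cytometry.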

[28] = system: LSK hematopoietic progenitor cells; assay: Proliferation assay of LSK hematopoietic progenitor cells; type: cell-based, mouse; settings: LSK hematopoietic progenitor cells (normal counterpart), 2 days
Outline: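 LSK progenitors were maintained in StemSpan with SCF and TPO (100 ng/ml each). Cells were plated at 1.0 × 10^4 per well with compound, held at 37°C for 2 days, then counted by flow cytometry.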

[29] = system: OCI-AML3; assay: Proliferation assay of OCI-AML3 cells; type: cell-based, human; settings: OCI-AML3, 4 days
Outline: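 OCI-AML3 cells were kept in MEM alpha/20% FBS, plated at 1.0 × 10^4 per well with compound, and incubated at 37°C for 4 days. Viability was read with Cell Counting Kit-8.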

[30] = system: MLL-AF9 tissues (spleen and bone marrow explants); type: cell-based, mouse; settings: MLL-AF9 tissues relative to the control
Outline: (§3)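 Explants: spleen and bone marrow from transplant mice. MLL-AF9 leukemia cells derived from Per2::Luc bone marrow were serially transplanted into nonreporter C57BL/6J mice. Controls were C57BL/6J recipients of Per2::Luc bone marrow, used 3 months later. Tissue was cultured in luciferin explant medium with compound (0.24% DMSO final). Luminescence was read every 30 min for 5 days, first day excluded. Period was curve-fitted; intensity was averaged over the run. MLL-AF9 n = 11; control n = 10 to 20.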

[31] = system: control spleen and bone marrow explants; assay: Per2::Luc rhythms in control spleen and bone marrow explants; type: cell-based, mouse
Outline: as §3

[32] = biological target: recombinant CK2 (α2β2 tetramer) (Homo sapiens, UniProt P68400); type: binding; settings: recombinant CK2, agarose-conjugated GO457, immunoblot
[33] = system: CK2α (CSNK2A1), CK2α′ (CSNK2A2), CK2β (CSNK2B), and GSK-3β (GSK3B); type: binding, human; settings: U2OS cell lysate, 50 μM free compound
Outline: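 Unsynchronized confluent U2OS cells (1.6 × 10^8) were Dounce-homogenized in MOPS/EGTA/MgCl2/DTT buffer (pH 7.2) and sonicated. NP-40 was added to 0.5%, and the extract was cleared at 14,000g. Halves were preincubated with 0 or 50 μM free compound (0.5% DMSO) at 4°C for 30 min, then with the agarose-conjugated probe for 1 h. Bound proteins were in-gel digested for nanoLC-MS/MS; two independent experiments.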

T1 sequence (P68400 whole entry): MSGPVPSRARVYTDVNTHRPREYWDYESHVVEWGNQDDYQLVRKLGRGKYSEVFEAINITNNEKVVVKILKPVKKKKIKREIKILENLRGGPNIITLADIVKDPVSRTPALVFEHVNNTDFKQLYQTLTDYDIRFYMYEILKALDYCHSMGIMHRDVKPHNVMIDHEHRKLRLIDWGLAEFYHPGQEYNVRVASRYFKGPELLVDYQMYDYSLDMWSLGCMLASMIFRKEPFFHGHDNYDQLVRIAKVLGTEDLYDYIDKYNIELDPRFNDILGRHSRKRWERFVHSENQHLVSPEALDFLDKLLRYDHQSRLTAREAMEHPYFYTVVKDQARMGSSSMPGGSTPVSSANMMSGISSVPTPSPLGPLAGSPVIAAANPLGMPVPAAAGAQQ
T1 sequence (P19784 whole entry): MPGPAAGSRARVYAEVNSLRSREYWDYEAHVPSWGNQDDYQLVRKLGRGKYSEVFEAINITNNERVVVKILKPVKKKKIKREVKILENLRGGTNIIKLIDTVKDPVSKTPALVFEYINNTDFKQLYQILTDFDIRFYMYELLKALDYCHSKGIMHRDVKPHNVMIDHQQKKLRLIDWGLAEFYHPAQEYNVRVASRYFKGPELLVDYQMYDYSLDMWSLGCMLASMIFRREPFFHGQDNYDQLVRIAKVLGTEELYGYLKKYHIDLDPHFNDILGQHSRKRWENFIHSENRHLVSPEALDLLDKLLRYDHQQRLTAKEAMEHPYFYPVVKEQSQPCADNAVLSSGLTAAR
T1 sequence (P67870 whole entry partner): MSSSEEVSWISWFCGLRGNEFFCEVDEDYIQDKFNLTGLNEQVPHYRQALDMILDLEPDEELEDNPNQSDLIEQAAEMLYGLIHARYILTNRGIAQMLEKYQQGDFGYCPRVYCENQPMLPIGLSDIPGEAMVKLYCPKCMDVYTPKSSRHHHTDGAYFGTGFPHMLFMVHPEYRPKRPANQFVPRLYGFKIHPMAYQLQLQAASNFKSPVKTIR
CK2 (Homo sapiens, UniProt P68400), sequence (P68400 whole entry): as the sequence (P68400 whole entry) above
CK2 (Homo sapiens, UniProt P68400), sequence (P67870 whole entry partner): as the sequence (P67870 whole entry partner) above
PIM2, sequence (Q9P1W9 whole entry): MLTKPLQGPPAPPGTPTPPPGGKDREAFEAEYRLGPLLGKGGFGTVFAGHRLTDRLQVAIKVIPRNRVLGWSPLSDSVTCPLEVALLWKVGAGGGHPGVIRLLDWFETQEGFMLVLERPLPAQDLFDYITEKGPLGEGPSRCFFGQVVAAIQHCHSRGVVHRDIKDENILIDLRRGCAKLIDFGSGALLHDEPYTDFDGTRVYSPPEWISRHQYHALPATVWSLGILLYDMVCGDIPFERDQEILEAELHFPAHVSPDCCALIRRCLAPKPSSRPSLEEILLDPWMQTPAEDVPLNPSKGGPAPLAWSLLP
CLK2, sequence (P49760 whole entry): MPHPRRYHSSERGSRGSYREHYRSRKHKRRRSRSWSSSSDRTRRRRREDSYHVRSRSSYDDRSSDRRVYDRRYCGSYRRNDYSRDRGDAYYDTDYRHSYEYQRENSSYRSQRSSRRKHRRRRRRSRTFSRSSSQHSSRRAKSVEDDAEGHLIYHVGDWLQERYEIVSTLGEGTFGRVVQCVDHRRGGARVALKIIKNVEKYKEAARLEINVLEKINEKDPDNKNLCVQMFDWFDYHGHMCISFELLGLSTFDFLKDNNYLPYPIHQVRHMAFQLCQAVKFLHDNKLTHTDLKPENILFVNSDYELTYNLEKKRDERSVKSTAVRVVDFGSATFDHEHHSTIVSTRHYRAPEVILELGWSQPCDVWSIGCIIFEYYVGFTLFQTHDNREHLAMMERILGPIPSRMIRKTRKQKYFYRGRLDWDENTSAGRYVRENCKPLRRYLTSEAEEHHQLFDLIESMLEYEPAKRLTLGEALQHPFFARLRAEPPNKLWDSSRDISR
recombinant CK2 (α2β2 tetramer), sequence (P68400 whole entry): as the sequence (P68400 whole entry) above
recombinant CK2 (α2β2 tetramer), sequence (P67870 whole entry partner): as the sequence (P67870 whole entry partner) above
CRY1, sequence (P97784 whole entry): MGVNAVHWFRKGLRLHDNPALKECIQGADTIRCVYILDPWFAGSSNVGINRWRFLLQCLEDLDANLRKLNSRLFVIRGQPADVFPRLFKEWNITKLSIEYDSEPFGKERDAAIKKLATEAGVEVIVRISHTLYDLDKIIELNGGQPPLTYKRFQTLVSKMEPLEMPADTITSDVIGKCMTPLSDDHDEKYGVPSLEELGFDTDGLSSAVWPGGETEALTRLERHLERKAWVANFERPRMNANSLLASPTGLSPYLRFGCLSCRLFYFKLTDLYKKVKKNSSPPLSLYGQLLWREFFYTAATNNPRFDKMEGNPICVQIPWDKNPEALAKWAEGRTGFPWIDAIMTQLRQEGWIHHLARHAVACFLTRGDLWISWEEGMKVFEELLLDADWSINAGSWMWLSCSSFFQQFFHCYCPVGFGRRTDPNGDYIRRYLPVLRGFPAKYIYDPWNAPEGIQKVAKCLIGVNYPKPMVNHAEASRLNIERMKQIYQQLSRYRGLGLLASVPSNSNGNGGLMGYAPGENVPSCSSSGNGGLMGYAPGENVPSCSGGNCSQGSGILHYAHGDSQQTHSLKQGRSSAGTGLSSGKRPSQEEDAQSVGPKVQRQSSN
CKIδ, sequence (P48730 whole entry, species assumed): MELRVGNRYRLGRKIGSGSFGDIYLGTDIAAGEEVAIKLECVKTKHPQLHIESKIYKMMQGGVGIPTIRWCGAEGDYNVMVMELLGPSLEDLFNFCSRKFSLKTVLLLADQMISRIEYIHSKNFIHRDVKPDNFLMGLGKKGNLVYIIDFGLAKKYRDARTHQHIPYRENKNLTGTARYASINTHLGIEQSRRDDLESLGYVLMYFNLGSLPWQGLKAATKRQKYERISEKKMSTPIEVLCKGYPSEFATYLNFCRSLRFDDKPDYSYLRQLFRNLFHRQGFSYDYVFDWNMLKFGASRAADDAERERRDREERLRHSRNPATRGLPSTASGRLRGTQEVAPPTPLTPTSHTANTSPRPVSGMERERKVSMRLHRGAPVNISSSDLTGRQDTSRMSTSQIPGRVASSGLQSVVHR
CKIα, sequence (P48729 whole entry, species assumed): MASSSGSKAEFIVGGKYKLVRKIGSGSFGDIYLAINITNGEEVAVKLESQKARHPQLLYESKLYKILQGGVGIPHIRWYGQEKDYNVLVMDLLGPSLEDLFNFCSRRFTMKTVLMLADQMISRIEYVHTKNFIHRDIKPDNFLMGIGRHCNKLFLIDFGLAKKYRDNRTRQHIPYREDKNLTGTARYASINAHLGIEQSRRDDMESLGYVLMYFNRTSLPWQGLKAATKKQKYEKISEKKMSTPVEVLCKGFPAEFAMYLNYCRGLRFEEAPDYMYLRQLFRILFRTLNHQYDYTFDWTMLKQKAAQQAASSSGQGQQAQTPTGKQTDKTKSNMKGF
GSK-3β, sequence (P49841 whole entry): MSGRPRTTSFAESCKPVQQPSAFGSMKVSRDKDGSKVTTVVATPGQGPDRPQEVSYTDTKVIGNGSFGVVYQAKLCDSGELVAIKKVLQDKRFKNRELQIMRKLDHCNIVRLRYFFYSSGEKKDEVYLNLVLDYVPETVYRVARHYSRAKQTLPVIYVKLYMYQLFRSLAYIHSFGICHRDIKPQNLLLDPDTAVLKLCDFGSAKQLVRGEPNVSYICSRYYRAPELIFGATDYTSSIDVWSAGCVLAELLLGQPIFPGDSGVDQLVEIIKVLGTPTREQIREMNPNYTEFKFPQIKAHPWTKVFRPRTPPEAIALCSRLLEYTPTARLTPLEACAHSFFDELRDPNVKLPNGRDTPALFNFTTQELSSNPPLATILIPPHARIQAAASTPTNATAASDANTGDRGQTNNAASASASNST

Cc1cc2sc(NC(=O)Cc3ccccc3)nc2cc1Cl [LH846, reference compound]
Phosphorylation of CK2 substrates (anti-phospho CK2 substrate antibody) [1]: neither the CKIδ inhibitor LH846 nor the GSK-3 inhibitor CHIR-99021 altered the CK2-specific phosphorylation pattern

COc1cc(/C(C)=N/n2c(SC)nnc2-c2ccccc2)c(Br)cc1O [compound 27]
CK2 inhibitory activity in vitro ([2]; in vitro CK2 kinase assay (fig. S5)): complete loss of CK2 inhibition

CN(C)c1nc2c(Br)c(Br)c(Br)c(Br)c2[nH]1 [DMAT, reference compound]
Effect on luminescence (reporter signal intensity) ([3]; vs DMSO control): severe reduction in luminescence

COc1cc(/C=N/n2c(SC)nnc2-c2ccccc2)c(Br)cc1O [GO289]
Effect on circadian period [3]: dose-dependent lengthening of circadian period
Effect on luminescence (reporter signal intensity) ([3]; vs DMSO control): little effect on luminescence
Lengthening of circadian period ([3]; vs DMSO control): more than 12 hours
Effect on circadian period [4]: dose-dependent lengthening of circadian period
Effect on circadian period [5]: lengthened periods
Effect on circadian period [6]: lengthened periods
pIC50 [2]: 8.15
pIC50 [7]: 4.89
IC50 ratio against CK2 over PIM family kinase (PIM2) ([7]; PIM2 IC50 relative to CK2 IC50): > 1000
pIC50 [8]: < 4.30
Effect on CKIδ activity in vitro [9]: minor effects
Effect on CKIα activity in vitro [10]: minor effects
CRY1 stabilization in cell-based degradation assay [11]: no stabilization of CRY1
Effect on GSK-3β activity [12]: minor effect
Effect on the activity of 59 kinases [13]: only a moderate or minor effect
Phosphorylation of CK2 substrates (anti-phospho CK2 substrate antibody) [1]: reduced by GO289 in a dose-dependent manner
Cellular CK2 activity (anti-phospho CK2 substrate antibody) [14]: Inhibition of cellular CK2 activity
Signal of anti-phospho PKA substrate antibody [15]: not affected by GO289
Phosphorylation of PER2 T12/S13 and S53 (previously reported CK2 sites) [16]: either unchanged or up-regulated
BMAL1 S90 phosphorylation (immunoblot) [17]: down-regulation
Period lengthening of Bmal1-Luc rhythms in Per2 knockout vs wild-type cells [18]: slightly enhanced
Cell growth [19]: strongly inhibited
Cell growth [20]: strongly inhibited
Cell growth [21]: strongly inhibited
Cell growth [22]: less affected
Cell growth [23]: less affected
Cell growth [24]: less affected
Cell growth [25]: less affected
Cell growth [26]: less affected
Cell growth [27]: significantly reduced growth
Cell growth [28]: much less affected
Cell growth [29]: sensitive to GO289
Luminescence intensity of Per2::Luc reporter [30]: severe reduction in luminescence
Effect on circadian period [31]: lengthened circadian period
Competition of CK2 interaction with affinity probe [32]: blocked by increasing concentrations of free GO289
Competition of protein interactions with affinity probe [33]: blocked by free GO289

O=C(O)c1ccc2c(c1)nc(Nc1cccc(Cl)c1)c1ccncc12 [CX-4945, reference compound]
Effect on luminescence (reporter signal intensity) ([3]; vs DMSO control): severe reduction in luminescence
Cell growth [19]: inhibited growth
Cell growth [25]: less of an effect
Cell growth [26]: less of an effect

— publication PMC6357737 (Science Advances, 2019)
